Drawing on ChEMBL document CHEMBL1153146, “Novel potent apoA-I peptide mimetics that stimulate cholesterol efflux and pre-beta particle formation in vitro” (Bioorg Med Chem Lett, 2010), this text covers IC50 and EC50 for five molecules.

Usually IC50 stands for the concentration that inhibits the measured activity by half. As usually defined, the EC50 is the concentration needed to bring the measured effect to its halfway point.

For data set [1], the system named is RAW264.7. Kind of data set: Cytotoxicity against mouse RAW264.7 cells after 24 hrs by MTT assay. The class given is cell-based. The settings on record: RAW264.7, 24 h. The method in brief:
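RAW macrophage cytotoxicity examined at peptide concentrations up to 160 µM.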
A general note: Tetrazolium dyes change colour on reduction, which living cells bring about.

A short description of data set [2]: Toxicity in human RBC assessed as hemolysis. Format: cell-based, Erythrocyte. The settings on record: red blood cells (RBC). Summed up:
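Red blood cell lysis assay; cytotoxicity reported as IC50 in µM.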

Data set [3] relates to RAW264.7. The data set can be described thus: Induction of [3H]cholesterol efflux in mouse RAW264.7 cells after 24 hrs by scintillation counting. The class given is functional, cell-based. Summed up: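 Cholesterol efflux from RAW macrophages; EC50 reported in µM as the mean of three experiments.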
[4] abbreviates: Mus musculus, RAW264.7, read-out: EC50.

Each structure is given as a SMILES string. Non-standard residues stand in square brackets, D forms with d. Residues, ends and D or L forms follow the SMILES beside them. Gla = N[C@@H](CC(C(=O)O)C(=O)O)C(=O)O

Regarding `C=CCCC[C@@H](NC(=O)[C@H](CCC(=O)O)NC(=O)[C@H](CC(N)=O)NC(=O)[C@H](CC(C)C)NC(=O)[C@@H](CCCC=C)NC(=O)[C@H](CCC(=O)O)NC(=O)[C@H](CCCNC(=N)N)NC(=O)[C@H](Cc1ccccc1)NC(=O)[C@H](CCC(=O)O)NC(=O)[C@H](CC(=O)O)NC(=O)[C@H](CC(C)C)NC(=O)[C@@H](NC(=O)[C@@H]1CCCN1)C(C)C)C(=O)N[C@@H](CC(C)C)C(=O)N[C@@H](CCC(=O)O)C(=O)N[C@@H](C)C(=O)N[C@@H](CC(C)C)C(=O)N[C@@H](CCCCN)C(=O)N[C@@H](CCC(N)=O)C(=O)N[C@@H](CCCCN)C(=O)N[C@@H](CC(C)C)C(=O)N[C@@H](CCCCN)C(=O)O`, the IC50 (in the data set with RAW264.7 [1]; in data set [2]) was above 160 µM in each case. For the same molecule, the EC50 in the data set on RAW264.7 [3] (setting [4]) was found to be 46 µM.
As for `CC(C)C[C@H](NC(=O)[C@H](C)NC(=O)[C@H](CCC(=O)O)NC(=O)[C@H](CC(C)C)NC(=O)[C@H]1CCC/C=C\CCC[C@@H](NC(=O)[C@H](CCC(=O)O)NC(=O)[C@H](CCCNC(=N)N)NC(=O)[C@H](Cc2ccccc2)NC(=O)[C@H](CCC(=O)O)NC(=O)[C@H](CC(=O)O)NC(=O)[C@H](CC(C)C)NC(=O)[C@@H](NC(=O)[C@@H]2CCCN2)C(C)C)C(=O)N[C@@H](CC(C)C)C(=O)N[C@@H](CC(N)=O)C(=O)N[C@@H](CCC(=O)O)C(=O)N1)C(=O)N[C@@H](CCCCN)C(=O)N[C@@H](CCC(N)=O)C(=O)N[C@@H](CCCCN)C(=O)N[C@@H](CC(C)C)C(=O)N[C@@H](CCCCN)C(=O)O`, the IC50 (in the data set on RAW264.7 [1]; in data set [2]) was above 160 µM each time. The EC50 with RAW264.7 [3] (setting [4]) came out at 10 µM.
On to `C=CCCCCC[C@H](NC(=O)[C@H](CCC(=O)O)NC(=O)[C@H](CC(=O)O)NC(=O)[C@H](CC(C)C)NC(=O)[C@@H](NC(=O)[C@@H]1CCCN1)C(C)C)C(=O)N[C@@H](CCCNC(=N)N)C(=O)N[C@@H](CCC(=O)O)C(=O)N[C@@H](CCCCN)C(=O)N[C@@H](CC(C)C)C(=O)N[C@@H](CC(N)=O)C(=O)N[C@H](CCC(=O)O)C(=O)N[C@@H](CCCCC=C)C(=O)N[C@H](CC(C)C)C(=O)N[C@H](CCC(=O)O)C(=O)N[C@H](C)C(=O)N[C@H](CC(C)C)C(=O)N[C@H](CCCCN)C(=O)N[C@H](CCC(N)=O)C(=O)N[C@H](CCCCN)C(=O)N[C@H](CC(C)C)C(=O)N[C@H](CCCCN)C(=O)O`, for which the IC50 (in the data set with RAW264.7 [1]; in data set [2]) was above 160 µM in each case. The EC50 with RAW264.7 [3] (setting [4]) turned out to be 1.3 µM.
As to `CC(C)C[C@H](NC(=O)[C@H](C)NC(=O)[C@H](CCC(=O)O)NC(=O)[C@H](CC(C)C)NC(=O)[C@@H]1CCC/C=C\CCC[C@@H](NC(=O)[C@H](CCC(=O)O)NC(=O)[C@H](CCCNC(=N)N)NC(=O)[C@H](Cc2ccccc2)NC(=O)[C@H](CCC(=O)O)NC(=O)[C@H](CC(=O)O)NC(=O)[C@H](CC(C)C)NC(=O)[C@@H](NC(=O)[C@@H]2CCCN2)C(C)C)C(=O)N[C@@H](CC(C)C)C(=O)N[C@@H](CC(N)=O)C(=O)N[C@@H](CCC(=O)O)C(=O)N1)C(=O)N[C@@H](CCCCN)C(=O)N[C@@H](CCC(N)=O)C(=O)N[C@@H](CCCCN)C(=O)N[C@@H](CC(C)C)C(=O)N[C@@H](CCCCN)C(=O)O`, the IC50 (in the data set with RAW264.7 [1]; in data set [2]) was above 160 µM each time. Moreover, the EC50 result in the data set on RAW264.7 [3] (raw264.7) is “Not Active”.
Consider `CC(C)C[C@H](NC(=O)[C@H](C)NC(=O)[C@H](CCC(=O)O)NC(=O)[C@H](CC(N)=O)NC(=O)[C@H](CC(C)C)NC(=O)[C@H](CCCCN)NC(=O)[C@H](CCC(=O)O)NC(=O)[C@H](CCCNC(=N)N)NC(=O)[C@H](Cc1ccccc1)NC(=O)[C@H](CCC(=O)O)NC(=O)[C@H](CC(=O)O)NC(=O)[C@H](CC(C)C)NC(=O)[C@@H](NC(=O)[C@@H]1CCCN1)C(C)C)C(=O)N[C@@H](CC(C(=O)O)C(=O)O)C(=O)N[C@@H](C)C(=O)N[C@@H](CC(C)C)C(=O)N[C@@H](CCCCN)C(=O)N[C@@H](CCC(N)=O)C(=O)N[C@@H](CCCCN)C(=O)N[C@@H](CC(C)C)C(=O)N[C@@H](CCCCN)C(=O)O` (H-PVLDEFREKLNEAL[Gla]ALKQKLK-OH), for which the IC50 in the data set on RAW264.7 [1] is above 160 µM; in data set [2] it was 75 µM. The EC50 in the data set with RAW264.7 [3] (setting [4]) came to 234 µM.
